Legend:
Assay type in all cases: functional, cell-based
MGC-803 = test: Cytotoxicity against human MGC803 cells after 72 hrs by MTT assay; settings: MGC-803, 72 h
In short: (§1)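 K562, CaEs-17, Bel-7402 and MGC-803 cells in log phase seeded at 5 × 10⁴ cells/mL, incubated with or without test compounds at 37 °C, 5% CO₂; after 72 h MTT (5 mg/mL stock) added for 4 h, formazan dissolved in DMSO, OD read at 490 nm. Negative reference 0.1% DMSO, Taxol positive control. IC50 as mean ± S.D. of three independent experiments.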

K562 = test: Cytotoxicity against human K562 cells after 72 hrs by MTT assay; settings: K562, 72 h; in short: as §1
[1] = Cytotoxicity against human CaEs17 cells after 72 hrs by MTT assay; settings: CaEs17, 72 h; in short: as §1
Bel-7402 = test: Cytotoxicity against human Bel7402 cells after 72 hrs by MTT assay; settings: Bel-7402, 72 h; in short: as §1

Row | SMILES | IC50 (MGC-803) | IC50 (K562) | IC50 [1] | IC50 (Bel-7402)
1 | C=C1C(=O)[C@@]23C(=O)O[C@H]4CCC(C)(C)[C@H]5[C@H](O)OC[C@@]45[C@@H]2CC[C@@H]1[C@H]3OC(=O)c1ccccc1 | 930 nM | 210 nM | 540 nM | 1420 nM
2 | C=C1C(=O)[C@@]23C(=O)O[C@H]4CCC(C)(C)[C@H]5[C@H](O)OC[C@@]45[C@@H]2CC[C@@H]1[C@H]3OC(=O)c1ccc([N+](=O)[O-])cc1 | 640 nM | 260 nM | 580 nM | 1010 nM
3 | C=C1C(=O)[C@@]23C(=O)O[C@H]4CCC(C)(C)[C@H]5[C@H](O)OC[C@@]45[C@@H]2CC[C@@H]1[C@H]3OC(=O)c1cc(F)c(F)c(F)c1F | 1240 nM | 1040 nM | 1890 nM | 890 nM

From ChEMBL document CHEMBL2390862, “Enmein-type diterpenoid analogs from natural kaurene-type oridonin: Synthesis and their antitumor biological evaluation” (Eur J Med Chem, 2013)
